# Assay outcomes (PubChem BioAssay)
# In the library only some 4.6% were active in any assay of this set; here they are far more common.
# MDM2 E3 inh: blocks human Mdm2 ubiquitin ligase activity; Q00987; cell-based MDM2 ubiquitination luciferase reporter, 2 h; 0 = plate control, 100 = twice control, blank-subtracted; hit rate 0.11% among 210,000; signal enhancement, % at 5 µM;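 active = signal enhancement of 30% or more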;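 note: luminescence tracks abundance of the self-degrading MDM2-luciferase fusion protein; higher signal means inhibition of MDM2 E3 ligase activity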
#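 Assay system: stable mammalian line carrying autodegrading MDM2–luciferase fusion reporter; amount: 2000 cells seeded into each well; buffer or medium: DMEM; benchmarks: plate control and blank wells; signal: luciferase luminescence; timing: 2 h compound exposure at 37 °C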
# APP 5'UTR act: activates APP 5'UTR luciferase reporter; hit rate 1% among 190,000; activation, % at 2 µM; SH-SY5Y APP 5'UTR luciferase reporter, luminescence; zero percent = DMSO vehicle wells; AID 1276;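 active = activation above a set limit, based on mean plus 3 SD of controls, cut at about 140% in these data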
# NF-kB expr up: raises NF-kB expression in human neuronal cells | NF-kB reporter expression; active compounds read high | fold change at 12.5 µM | hit rate 1.6% among 190,000; in the data active = fold change above about 3.3
# Wee1 stabilizer: inhibitors of human Wee1 degradation; reporter increase, % at 5 µM; hit rate 1.2% among 220,000; HeLa Luc-Wee1K328M stability, luciferase luminescence; 100% = proteasome inhibitor MG132 effect; P30291;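 active = activation above the mean of all tested compounds plus 3 SD, set per screening run, cut at about 8.8% in these data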;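 note: cells exposed to compound for 20 h before luminescence read; 0% = DMSO alone and 100% = MG132 at 30 µM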
# Target sequence (P30291 whole entry K328M): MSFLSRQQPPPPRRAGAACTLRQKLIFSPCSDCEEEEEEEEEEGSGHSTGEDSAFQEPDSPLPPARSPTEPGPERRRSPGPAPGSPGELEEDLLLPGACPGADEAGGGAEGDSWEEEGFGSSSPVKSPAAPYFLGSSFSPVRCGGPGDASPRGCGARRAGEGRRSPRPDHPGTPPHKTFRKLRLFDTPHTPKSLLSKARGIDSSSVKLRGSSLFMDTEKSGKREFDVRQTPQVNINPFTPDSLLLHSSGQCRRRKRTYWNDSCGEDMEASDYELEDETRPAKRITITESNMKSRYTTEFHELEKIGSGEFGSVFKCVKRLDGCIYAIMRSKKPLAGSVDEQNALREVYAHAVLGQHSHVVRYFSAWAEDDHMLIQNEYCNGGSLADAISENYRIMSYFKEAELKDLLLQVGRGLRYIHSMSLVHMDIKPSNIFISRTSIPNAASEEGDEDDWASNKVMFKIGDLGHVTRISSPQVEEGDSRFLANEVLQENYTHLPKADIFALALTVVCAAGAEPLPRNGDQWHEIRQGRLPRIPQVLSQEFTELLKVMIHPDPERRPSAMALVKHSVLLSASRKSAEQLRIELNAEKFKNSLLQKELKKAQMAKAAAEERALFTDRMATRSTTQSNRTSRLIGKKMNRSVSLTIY
# p97 ATPase inh: blocks human p97 ATPase activity; P55072; recombinant p97 ATPase, Kinase-Glo ATP luminescence, 3 h; inhibition, % at 8 µM; hit rate 0.42% among 220,000; AID 1481; in the data active = inhibition above about 15%;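 note: 0% = DMSO vehicle and 100% = wells lacking enzyme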
# STAT1 act: STAT1 signaling activation. NIH 3T3 STAT1-luciferase reporter, IFN-gamma, luminescence; 100% = IFN-gamma alone, no compound. AID 932. hit rate 2.6% among 200,000. activation (% of control), % at 5.5 µM;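 active = activation above the screen-wide mean activation plus 3 SD, cut at about 130% in these data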;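 note: raw ratio to IFN-gamma control signal so 100% means no change and 0% no light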
# p97 confirm: human p97 ATPase inhibition, confirmation. shares compounds with p97 ATPase inh. recombinant p97 ATPase, Kinase-Glo ATP luminescence. inhibition, % at 8 µM. hit rate 44% among 760. AID 1517;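 active = percent inhibition of p97 ATPase above a set limit, the primary screen's mean plus 3 SD, cut at about 15% in these data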;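 note: 0% = DMSO wells and 100% = wells lacking p97 protein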
# Active calls of the source: *; . = no result shown.
SMILES,MDM2 E3 inh,APP 5'UTR act,NF-kB expr up,Wee1 stabilizer,p97 ATPase inh,STAT1 act,p97 confirm
Cc1ccc2ccccc2c1NC(=O)CNC1CCCCC1,-5,-4,0.96,10*,3,101,.
COc1ccc(Cc2c(O)[nH]c(=O)[nH]c2=O)c(OC)c1,-19,.,.,-4,6,.,.
CC(=O)N1N=C(c2cccnc2)OC1c1ccccc1Cl (stereo not given),-4,.,.,1,8,.,.
O=C1NC(=O)N(c2cccc(Cl)c2)C(=O)/C1=C\c1ccc(Sc2nc3ccccc3[nH]2)o1,.,16,1.3,11*,-2,94,.
Cc1ccc(CN2C3CCCC2CC(NC(=O)Nc2cccc(F)c2)C3)cc1 (stereo not given),-10,-13,1.1,-3,6,96,.
CCC(=O)OC1(Cc2ccc(CC)cc2)CC(C)N(C)CC1C (stereo not given),-8,.,.,3,-4,.,.
